Screening data as filed in PubChem BioAssay.
Only some compounds are listed: those with a hit (about 2.3% of all), similar ones and a draw of the others.
TRPC4 act = TRPC4 (mouse) channel activation; Q9QUQ5; HEK293 TRPC4beta/mu-opioid, Fluo4 calcium fluorescence; stronger effect = higher value; B-score at 10 µM; 310,000 tested, 0.49% active; AID 2237;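 active means B-score above 5 SD of library B-scores, and initial fluorescence ratio not above library mean plus 5 SD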;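 further: positive B-score marks a calcium rise read as TRPC4 activation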
Target sequence (Q9QUQ5 whole entry, looked up): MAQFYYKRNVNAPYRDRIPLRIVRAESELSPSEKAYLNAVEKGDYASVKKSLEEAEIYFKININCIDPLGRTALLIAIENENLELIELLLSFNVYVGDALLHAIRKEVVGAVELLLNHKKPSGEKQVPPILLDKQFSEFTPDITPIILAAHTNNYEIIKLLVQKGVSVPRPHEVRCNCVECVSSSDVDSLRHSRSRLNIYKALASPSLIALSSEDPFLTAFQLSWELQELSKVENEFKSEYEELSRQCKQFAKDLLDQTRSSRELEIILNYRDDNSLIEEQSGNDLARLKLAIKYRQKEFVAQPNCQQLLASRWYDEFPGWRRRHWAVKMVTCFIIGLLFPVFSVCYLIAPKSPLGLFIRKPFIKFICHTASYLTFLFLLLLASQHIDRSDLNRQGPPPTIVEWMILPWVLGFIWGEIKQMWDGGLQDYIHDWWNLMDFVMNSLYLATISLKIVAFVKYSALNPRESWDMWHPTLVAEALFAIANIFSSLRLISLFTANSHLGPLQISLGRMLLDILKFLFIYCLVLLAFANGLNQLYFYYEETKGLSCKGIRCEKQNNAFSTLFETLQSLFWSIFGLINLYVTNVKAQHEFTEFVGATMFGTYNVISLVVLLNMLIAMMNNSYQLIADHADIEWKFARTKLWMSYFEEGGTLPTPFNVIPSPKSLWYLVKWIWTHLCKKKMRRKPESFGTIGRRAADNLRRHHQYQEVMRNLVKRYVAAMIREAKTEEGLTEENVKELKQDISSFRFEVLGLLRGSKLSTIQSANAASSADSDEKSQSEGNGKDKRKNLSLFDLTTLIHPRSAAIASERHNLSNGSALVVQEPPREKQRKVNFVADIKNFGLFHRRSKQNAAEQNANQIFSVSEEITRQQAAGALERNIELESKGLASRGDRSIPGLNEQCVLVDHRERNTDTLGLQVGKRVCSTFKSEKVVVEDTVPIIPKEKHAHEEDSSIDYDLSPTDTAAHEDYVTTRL
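Material: TRPC4beta and mu-opioid receptor HEK293 stable cells | Incubation: 45 min room-temperature Fluo4 loading, 110 s read | Detection: Kinetic Fluo4 calcium fluorescence | Measure: Integrated baseline-normalised fluorescence ratio, converted to per-well B score | Benchmarks: Low control buffer alone, high control maximal DAMGO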
TRPC4 inh = blocks the mouse TRPC4 cation channel | Q9QUQ5 | HEK293 TRPC4beta/mu-opioid, DAMGO-evoked Fluo4 calcium flux; stronger effect = lower value | B-score at 10 µM | 300,000 tested, 0.39% active;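 active means B-score over 3 SD under the library average, no early fluorescence shift, positive overall ratio signal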
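Assay system: Stable TRPC4beta/mu-opioid receptor HEK293 cells | Reagent: DAMGO in two steps, submaximal then maximal | Compound dosing: Single concentration per test compound | Signal: Fluo4 Ca2+ flux fluorescence | Evaluation: Per-well B score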
TRPC6 inhibitor = inhibitors of mouse TRPC6 channel; Q61143; 310,000 tested, 1.1% active; B-score at 10 µM; HEK293-TRPC6, membrane potential dye, ACh-evoked depolarization; stronger effect = lower value;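 active means B-score under library mean minus 3 SD, initial fluorescence not abnormally high, positive integrated signal ratio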;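 further: B-score derived from integrated fluorescence ratio over the kinetic read; more negative B-score means stronger inhibition of depolarization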
TRPC4 potent = allosteric potentiators of mouse TRPC4 channel | 310,000 tested, 0.42% active | AID 2227 | Q9QUQ5 | HEK293 TRPC4beta/mu-opioid, DAMGO EC20, Fluo-4 Ca2+ flux; stronger effect = higher value | B-score at 10 µM;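 active means B-score of calcium response area above 5 SD of library B-scores, with initial fluorescence ratio within 5 SD of library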;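 further: B-score of integrated fluorescence ratio over time as area under calcium response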
TRPC6 act = mouse TRPC6 channel activation | Q61143 | HEK293-TRPC6 membrane potential dye fluorescence; stronger effect = higher value | B-score at 10 µM | 310,000 tested, 0.13% active;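 active means B-score of the integrated fluorescence ratio above library mean plus 3 SD, and starting fluorescence ratio within library mean plus 5 SD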;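 further: higher score means more depolarization so channel activation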
TRPC4 spec 2 = second check of whether TRPC6 inhibitors also affect mouse TRPC4 | 920 tested, 42% active | inhibition, % at 10 µM | AID 2776 | shares compounds with TRPC6 inhibitor | HEK293 TRPC4/MOR, membrane potential dye fluorescence; channel activated by saturating DAMGO dose;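 active means compounds whose fluorescence signal differed from control wells by over 3 SD, either direction, in both duplicate plates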
TRPC4 spec = selectivity of TRPC6 inhibitors: effect on mouse TRPC4; HEK293 TRPC4/mu-opioid, membrane potential fluorescence; 920 tested, 61% active; activity change, negative = inhibition, % at 10 µM; AID 2777; shares compounds with TRPC6 inhibitor;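 active means rise or fall in signal beyond 3 SD of buffer-only wells in both replicate plates, either sign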;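 further: integrated kinetic ratio of fluorescence range over baseline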
HEK293 MPD ctr 2-1 = second counter-screen for TRPC6 inhibitors: parental HEK293 cells. shares compounds with TRPC6 inhibitor. 920 tested, 31% active. parental HEK293 membrane potential dye fluorescence; maximal acetylcholine challenge after compound addition. signal change vs control, % at 10 µM;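 active means membrane potential signal moving either way by over 3 SD of the maximum-effect control, in both duplicate plates, meaning non-specific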
HEK293 MPD ctr-1 = checks TRPC6 inhibitor effects in parental HEK293 cells | membrane potential signal change, % at 10 µM | 920 tested, 60% active | shares compounds with TRPC6 inhibitor | parental HEK293 membrane potential dye fluorescence;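 active means membrane potential signal shifting up or down by more than 3 SD of buffer-only wells, on both duplicate plates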
HEK293 MPD ctr-2 = counter-screen for TRPC6 modulators: effect in parental HEK293 cells; shares compounds with TRPC6 inhibitor; membrane potential dye fluorescence; membrane potential signal change, % at 10 µM; 2,400 tested, 51% active;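 active means membrane potential signal moves up or down beyond 5 SD from buffer-only wells, on both duplicate plates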
HEK293 MPD ctr 2-2 = second check of TRPC6 modulator effects in parental HEK293 cells. shares compounds with TRPC6 inhibitor. membrane potential dye fluorescence; after compound, maximal acetylcholine stimulation. inhibition, % at 10 µM. 2,400 tested, 14% active;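 active means membrane potential signal drops by more than 5 SD from the mean control signal, in both duplicate plates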;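 further: plate controls were acetylcholine ECmax control wells for no effect and buffer only wells for full effect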
TRPC4/MOR mod = tests whether TRPC6 modulators also affect mouse TRPC4; 2,400 tested, 69% active; AID 488927; HEK293 TRPC4/mu-opioid, membrane potential fluorescence; shares compounds with TRPC6 inhibitor; percent change from control (negative = decrease, positive = increase), % at 10 µM;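 active means membrane potential signal moved up or down beyond 5 SD of buffer control wells, in both duplicate plates, actives on both sides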;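 further: plate controls were assay buffer wells for no effect and DAMGO maximal-effect wells for full effect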
TRPC4 ctr inh 2 = second selectivity test of TRPC6 modulators against mouse TRPC4; AID 488928; inhibition, % at 10 µM; 2,400 tested, 55% active; HEK293 TRPC4/mu-opioid, membrane potential dye fluorescence; stimulated with maximal-effect DAMGO; shares compounds with TRPC6 inhibitor;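 active means drop in membrane potential signal beyond 5 SD of the control wells in both duplicate plates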;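 further: TRPC4 counter screen for TRPC6 hits run under conditions tuned for TRPC6 not TRPC4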
TRPC6 inh conf = confirmation of mouse TRPC6 inhibitors. shares compounds with TRPC6 inhibitor. HEK293-TRPC6, membrane potential dye, ACh-evoked depolarization. inhibition, % at 10 µM. 3,300 tested, 43% active. AID 488960;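 active means fluorescence ratio falls more than 5 SD below the full-stimulation control mean, in both duplicate runs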;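 further: integrated fluorescence ratio of peak minus minimum over baseline after agonist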
TRPC6 act conf = confirmation of mouse TRPC6 activators | 2,800 tested, 11% active | AID 488961 | activation, % at 10 µM | HEK293-TRPC6 membrane potential dye fluorescence, FDSS | shares compounds with TRPC6 inhibitor;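 active means ratio signal rise beyond 5 SD above unstimulated control wells' mean, seen in both duplicate runs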;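 further: plate controls were buffer EC0 wells for no effect and acetylcholine ECmax response for full effect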
The depositor's hits bear a star; i = inactive; x = not tested or not shown.

SMILES	TRPC4 act	TRPC4 inh	TRPC6 inhibitor	TRPC4 potent	TRPC6 act	TRPC6 inh conf	others
COc1ccc(-n2c(-c3ccccc3Br)nc3ccccc3c2=O)cc1	i	i	i	i	i	x
Cc1cc(OCC(=O)N2CCC(C(=O)O)(c3ccccc3)CC2)c2c(C)c(C)c(=O)oc2c1	i	i	i	i	i	x
C[N+]1(C)[C@@H]2CC[C@H]1CC(OC(=O)[C@@H](CO)c1ccccc1)C2 (some centres undefined)	i	i	-7.7*	i	i	96%*	TRPC4 spec 2=i;TRPC4 spec=i;HEK293 MPD ctr 2-1=-38%*;HEK293 MPD ctr-1=i;TRPC6 act conf=i
CC(C)Cc1nc(N2CCNCC2)c(C#N)c2c1CCC2	i	i	-10*	i	i	72%*	TRPC4 spec 2=34%*;TRPC4 spec=6.0%*;HEK293 MPD ctr 2-1=i;HEK293 MPD ctr-1=14%*;TRPC6 act conf=i
COc1ccccc1CCNC1CCCCCC1	i	i	i	i	i	x
N=Cc1c(O)n(-c2ccccc2)c(=O)n(-c2ccccc2)c1=O	i	i	i	i	i	x
Cc1ccc(C[n+]2c(-c3ccc(C)cc3)cc(-c3ccc(C)cc3)cc2-c2ccc(C)cc2)cc1	160*	i	-7*	i	i	81%*	TRPC4 spec 2=56%*;TRPC4 spec=-16%*;HEK293 MPD ctr 2-1=i;HEK293 MPD ctr-1=-196%*;TRPC6 act conf=i
Clc1ccc2c(c1)C(c1ccccc1Cl)=NCc1nnc(N3CCN(CCSc4ccccc4)CC3)n1-2	i	i	i	i	i	x
CC(CN(C)C1CCN(C)CC1)c1ccccc1 (centres undefined)	i	i	i	i	i	x
Cc1ccc(OP(=O)(Nc2cccc(C)c2)Oc2ccc(C)cc2)cc1	i	i	i	i	i	x
CN1C(=O)C(c2ccc([N+](=O)[O-])cc2[N+](=O)[O-])C(=O)N(C)C1=O	i	i	i	i	i	x
CN1CCN(c2cccc3c2C(=O)c2ccccc2C3=O)CC1	i	i	-18*	17*	i	80%*	HEK293 MPD ctr-2=-288%*;HEK293 MPD ctr 2-2=82%*;TRPC4/MOR mod=-53%*;TRPC4 ctr inh 2=72%*;TRPC6 act conf=i
O=C(COc1ccc(Cl)cc1)N(c1ccccc1Cl)C1CN2CCC1CC2 (centres undefined)	i	i	-5.3*	i	i	i	HEK293 MPD ctr-2=132%*;HEK293 MPD ctr 2-2=i;TRPC4/MOR mod=26%*;TRPC4 ctr inh 2=52%*
CCOC(=O)c1ccc(NC(=O)N2C[C@@H]3C[C@@H](C2)c2cccc(=O)n2C3)cc1	i	i	i	i	i	x
